# According to ChEMBL document CHEMBL1255338, “Differential effects of quinoline antimalarials on endocytosis in Plasmodium falciparum” (2008):
# Calls of active or inactive are those of the source. The rule behind the calls is not given here.
# Tests used:
# [1] = test system: Plasmodium falciparum; assay: Antimalarial activity against early trophozoite-stage Plasmodium falciparum 3D7 infected in erythrocyte assessed as reduction in parasite hemoglobin content at 5 times IC50 after 8 hrs in presence of 40 uM protease inhibitor ALLN; type: functional, organism-based
# [2] = test system: Plasmodium falciparum; assay: Antimalarial activity against early trophozoite-stage Plasmodium falciparum 3D7 infected in erythrocyte assessed as reduction in parasite hemoglobin content at 5 times IC50 after 8 hrs; type: functional
# [3] = test system: Plasmodium falciparum; assay: Antimalarial activity against early trophozoite-stage Plasmodium falciparum 3D7 infected in erythrocyte assessed as reduction in parasite hemoglobin content at 5 times IC50 after 8 hrs in presence of 40 uM protease inhibitor E64; type: functional, organism-based
# [4] = test system: Plasmodium falciparum; assay: Antimalarial activity against schizont-stage Plasmodium falciparum 3D7 infected in erythrocyte assessed as inhibition of horseradish peroxidase(HRP) uptake after 10 hrs by colorimetric peroxidase assay; type: functional, organism-based
# How it was run: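 Erythrocytes preloaded with HRP by hypotonic lysis, then infected by incubation with enriched schizont-infected cells. Parasites exposed to quinolines for 10 h, released with saponin, washed, and lysed in Triton X-100. HRP measured colorimetrically with O-phenylenediamine at 450 nm. Significance vs control taken at P < 0.05.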
# [5] = test system: Plasmodium falciparum; assay: Antimalarial activity against Plasmodium falciparum 3D7 infected in erythrocyte assessed as increase in vesicle content after 8 hrs by immunofluorescence microscopy; type: functional, organism-based
# How it was run: (§1)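 Cultures left untreated or given quinoline for 8 h, then parasites freed by saponin lysis, fixed on polylysine-coated coverslips with paraformaldehyde and glutaraldehyde, permeabilized in Triton X-100, and stained with rabbit anti-Hb antiserum and TRITC-conjugated goat anti-rabbit antibody. Hb transport vesicles counted by fluorescence microscopy in 100 randomly chosen parasites per sample; mean per parasite ± SEM.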
# [6] = test system: Plasmodium falciparum; assay: Antimalarial activity against Plasmodium falciparum 3D7 infected in erythrocyte assessed as reduction in endocytic vesicle content after 8 hrs by immunofluorescence microscopy; type: functional, organism-based; how it was run: as §1
Compound,inhibition [1],inhibition [2],inhibition [3],inhibition [4],inhibition [5],inhibition (INH) [2],inhibition [6]
CCN(CC)CCCC(C)Nc1ccnc2cc(Cl)ccc12 (stereo not given),inactive,inactive,inactive,inactive,Active,,
CCCCN(CCCC)CCC(O)c1cc2c(Cl)cc(Cl)cc2c2cc(C(F)(F)F)ccc12 (stereo not given) [HALOFANTRINE],Active,,Active,Active,,64%,Active
CCN(CC)Cc1cc(Nc2ccnc3cc(Cl)ccc23)ccc1O,inactive,inactive,inactive,inactive,Active,,
OC(c1cc(C(F)(F)F)nc2c(C(F)(F)F)cccc12)C1CCCCN1 (stereo not given) [MEFLOQUINE],inactive,,inactive,Active,,83%,Active
C=C[C@H]1CN2CC[C@H]1C[C@H]2[C@H](O)c1ccnc2ccc(OC)cc12 [QUININE],Active,,Active,Active,,84%,Active
